From publication PMC7741178 (Bioorganic & medicinal chemistry, 2020)

Legend:
Assay type in all cases: cell-based
human CD4 (CD4-YFP) = human CD4 (CD4-YFP) (Homo sapiens, UniProt P01730); experiment: CD4 down-modulation in CD4-YFP transfected CHO cells; conditions: for CD4 down-modulation (in words): CD4-YFP CHO cells
Procedure, shortened: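 CHO cells stably expressing human CD4 fused at its C-terminus to YFP were exposed for 24 h at 37 °C to 1:5 serial dilutions of test compound. Cells were washed, fixed in 1% formaldehyde, and read at once by flow cytometry (488 nm laser). YFP MFI was expressed as % of matched untreated cells, after subtracting the background of non-transfected cells. IC50 is the 50% decrease in CD4. Mean ± SD, n = 3.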

HIV-1 NL4.3 (X4) = experiment: HIV-1 NL4.3 replication in MT-4 cells; conditions: HIV-1 NL4.3 in MT-4 cells
Procedure, shortened: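 MT-4 cells at 3.75×10^5 cells/mL in RPMI 1640 with 10% FBS and 2 mM L-glutamine were preincubated 15 min with test compound. HIV-1 NL4.3 (30 pg/well) was then added and cells were kept at 37 °C. On day 4, viability was read by MTS/PES at 490 and 700 nm, giving the IC50 for viral replication. Mean ± SD, n = 2 or 3.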

MT-4 cells = experiment: Cytotoxicity in MT-4 cells; conditions: CC50 MT-4 cells / IC50 CD4 down-modulation

Row | Structure (SMILES) | CD4 down-modulation (in words) (human CD4 (CD4-YFP)) | anti-HIV activity (in words) (HIV-1 NL4.3 (X4)) | therapeutic indices (CC50/IC50 for CD4) (MT-4 cells) | IC50 (human CD4 (CD4-YFP)) [nM]
1 | Cc1ccc(S(=O)(=O)N2CCc3cc(C(C)(C)C)cc(n3)CCN(S(=O)(=O)c3ccc(C)cc3)CC2)cc1 [Compound 16, 12-tert-Butyl-4,7-bis(p-toluenenesulfonyl)-4,7,14-triazabicyclo[8.3.1]tetradeca-1(14),1 0,12-triene] | no observable | no observable | – | –
2 | C=C1CN(S(=O)(=O)c2ccc(C)cc2)CCc2cc(CC(C)C)cc(n2)CCN(S(=O)(=O)c2ccc(C)cc2)C1.Cl [Compound 3k, 13-Isobutyl-6-methylene-4,8-di(p-toluenesulfonyl)-4,8,15-triazabicyclo[9.3.1]pentadeca-1(15),11,13-triene] | – | – | exceeding 100 | –
3 | C=C1CN(S(=O)(=O)c2ccc(C)cc2)CCc2cc(CCCC)cc(n2)CCN(S(=O)(=O)c2ccc(C)cc2)C1.Cl [Compound 3j, 13-Butyl-6-methylene-4,8-di(p-toluenesulfonyl)-4,8,15-triazabicyclo[9.3.1]pentadeca-1(15),11,13-triene] | – | – | exceeding 100 | 500
4 | C=C1CN(S(=O)(=O)c2ccc(C)cc2)Cc2cccc3cc4cccc(c4nc23)CN(S(=O)(=O)c2ccc(C)cc2)C1 [Compound 23, 9-Methylene-7,11,19-7,11-bis(p-toluenesulfonyl)-triazatetracyclo[15.3.1.0^5,20.0^13,18]henicosa-1(21),2,4,13,15,17,19-heptaene] | no observable | no observable | – | –
